Experimental data published in ChEMBL document CHEMBL1268868, “Discovery and mechanistic study of a class of protein arginine methylation inhibitors” (J Med Chem, 2010).
Active and inactive are the calls of the source. No cut-off for these calls is given here.

target: T1, Protein arginine N-methyltransferase 1 (Homo sapiens, UniProt Q99873); test: Inhibition of His6x-tagged PRMT1-mediated arginine methylation expressed in Escherichia coli BL21 (DE3) assessed as residual activity at 500 uM using H4(1-20) and [14C]-AdoMet by scintillation counting
Target sequence in this assay (Q99873 whole entry, looked up): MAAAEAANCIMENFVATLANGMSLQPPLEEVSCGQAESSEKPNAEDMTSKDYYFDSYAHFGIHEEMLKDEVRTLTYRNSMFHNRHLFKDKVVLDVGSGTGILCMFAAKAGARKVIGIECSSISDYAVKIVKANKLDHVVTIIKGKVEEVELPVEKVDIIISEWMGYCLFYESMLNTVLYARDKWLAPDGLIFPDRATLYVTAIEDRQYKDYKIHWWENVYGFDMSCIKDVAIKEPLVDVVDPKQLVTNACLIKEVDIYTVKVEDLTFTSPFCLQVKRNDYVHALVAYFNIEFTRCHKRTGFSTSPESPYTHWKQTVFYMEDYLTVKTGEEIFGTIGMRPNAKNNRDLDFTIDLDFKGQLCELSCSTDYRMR

Q: For CC(=O)Nc1cc([N+](=O)[O-])c(N(C)S(=O)(=O)c2ccccc2)c2ccccc12, which inhibition is on record?
A: inactive

Q: O=Cc1ccc(OS(=O)(=O)c2ccc3ccccc3c2)c(Br)c1 was tested. Which inhibition did it give?
A: inactive

Q: With NS(=O)(=O)c1ccc2c(O)cc(S(N)(=O)=O)cc2c1 as the compound, how does the inhibition read?
A: inactive

Q: COc1cc(C=O)cc(I)c1OS(=O)(=O)c1ccc2ccccc2c1 was tested. Which inhibition did it give?
A: inactive

Q: O=S(=O)(Oc1c(Br)cc(Br)cc1Br)c1ccc2ccccc2c1 was tested. Which inhibition did it give?
A: inactive

Q: COc1ccc(S(=O)(=O)Oc2ccc3ccccc3c2)c2ccccc12 was tested. Which inhibition did it give?
A: inactive

Q: COc1ccc(S(=O)(=O)Nc2ccc(S(=O)(=O)Nc3cccc4ccccc34)cc2)cc1OC was tested. Which inhibition did it give?
A: inactive

Q: How did the inhibition turn out when CCOC(=O)c1ccc(N2C(=O)CC(Sc3ccccc3C(=O)O)C2=O)cc1 (stereo not given) was run?
A: inactive

Q: Which inhibition does the source give for CCOc1cc(C=O)cc(Br)c1OS(=O)(=O)c1ccc2ccccc2c1 here?
A: inactive

Q: For CCOc1cc(C=O)ccc1OS(=O)(=O)c1ccc2ccccc2c1, which inhibition is on record?
A: inactive

Q: How did the inhibition turn out when O=S(=O)(O)c1cc(O)c2c(S(=O)(=O)O)cc(S(=O)(=O)O)cc2c1 was run?
A: inactive

Q: How did the inhibition turn out when O=S(=O)(Nc1ccccc1)c1cc(S(=O)(=O)Nc2ccccc2)c2cc(O)ccc2c1 was run?
A: inactive

Q: With NS(=O)(=O)c1ccc(CNc2ccnc3cc4ccccc4cc23)cc1 as the compound, how does the inhibition read?
A: inactive

Q: How did the inhibition turn out when O=S(=O)(Oc1cccc2c(OS(=O)(=O)c3ccccc3)cccc12)c1ccccc1 was run?
A: inactive

Q: Which inhibition does the source give for Nc1cc(S(=O)(=O)O)cc2cccc(S(=O)(=O)O)c12 here?
A: inactive

Q: CNc1ccc2c(O)cc(S(=O)(=O)O)cc2c1 was tested. Which inhibition did it give?
A: inactive

Q: With CCOc1ccc(S(=O)(=O)NCCNS(=O)(=O)c2ccc(OCC)c3ccccc23)c2ccccc12 as the compound, how does the inhibition read?
A: inactive

target: T1, Protein arginine N-methyltransferase 1; test: Inhibition of His6x-tagged PRMT1-mediated protein arginine methylation expressed in Escherichia coli BL21 (DE3) assessed as retained fractional activity of enzyme at 100 uM using H4(1-20) and [14C]-AdoMet by scintillation counting; set-up: scale not given: the % may be the effect or the level left
Summary of the method: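 His6x-PRMT1 (0.1 μM) with 2 μM H4(1-20) and 5 μM [14C]-AdoMet, compound at 100 μM or absent, 30 °C in 50 mM HEPES pH 8.0, 0.5 mM DTT, 1 mM EDTA, 50 mM NaCl. Substrates and compound preincubated 5 min before enzyme addition. Quenched on P81 paper, NaHCO3 wash, methylated product counted by liquid scintillation.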
Target sequence in this assay (Q99873 whole entry, looked up): as above

Q: Which Activity does the source give for Cc1ccccc1Nc1nc(-c2ccccc2)c(C(=O)Nc2cccnc2)s1 here?
A: 100%

Q: Which Activity does the source give for O=C(OC[C@@H]1CO[C@@](Cn2ccnc2)(c2ccc(Cl)cc2Cl)O1)c1ccccc1 here?
A: 100%

Q: For Cn1c(SCC(=O)Nc2ccccc2)nnc1-c1cncc(C#Cc2ccccc2)c1, which Activity is on record?
A: 100%

Q: How did the Activity turn out when CCOC(=O)[C@H]1CCCN(S(=O)(=O)c2cc(S(=O)(=O)c3ccccc3)cs2)C1 was run?
A: 100%

Q: Which Activity does the source give for N#Cc1cccc(C#N)c1Oc1ccc(S(=O)(=O)Nc2ccc(Cl)cc2)cc1 here?
A: 100%

Q: For O=C1N=c2ccccc2=C1Nc1ccc(Cc2ccc(NC3=c4ccccc4=NC3=O)cc2)cc1, which Activity is on record?
A: 100%

target: T2, Histone acetyltransferase p300 (Homo sapiens, UniProt Q09472); test: Inhibition of HAT p300-mediated […] using H4(1-20) and [14C]-acetyl CoA by scintillation counting
Summary of the method: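 Recombinant p300 HAT domain (1287-1666), 20 nM, with 10 μM H4(1-20) and 10 μM [14C]-acetyl CoA plus increasing inhibitor in 50 mM HEPES pH 8.0, 50 mM NaCl, 0.5 mM DTT, 1 mM EDTA; 10 min at 30 °C. Quenched on P81 filter paper, acetylated product counted by liquid scintillation; fractional activity plotted against inhibitor concentration.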

T2 sequence (Q09472 whole entry, the tested form may be a part): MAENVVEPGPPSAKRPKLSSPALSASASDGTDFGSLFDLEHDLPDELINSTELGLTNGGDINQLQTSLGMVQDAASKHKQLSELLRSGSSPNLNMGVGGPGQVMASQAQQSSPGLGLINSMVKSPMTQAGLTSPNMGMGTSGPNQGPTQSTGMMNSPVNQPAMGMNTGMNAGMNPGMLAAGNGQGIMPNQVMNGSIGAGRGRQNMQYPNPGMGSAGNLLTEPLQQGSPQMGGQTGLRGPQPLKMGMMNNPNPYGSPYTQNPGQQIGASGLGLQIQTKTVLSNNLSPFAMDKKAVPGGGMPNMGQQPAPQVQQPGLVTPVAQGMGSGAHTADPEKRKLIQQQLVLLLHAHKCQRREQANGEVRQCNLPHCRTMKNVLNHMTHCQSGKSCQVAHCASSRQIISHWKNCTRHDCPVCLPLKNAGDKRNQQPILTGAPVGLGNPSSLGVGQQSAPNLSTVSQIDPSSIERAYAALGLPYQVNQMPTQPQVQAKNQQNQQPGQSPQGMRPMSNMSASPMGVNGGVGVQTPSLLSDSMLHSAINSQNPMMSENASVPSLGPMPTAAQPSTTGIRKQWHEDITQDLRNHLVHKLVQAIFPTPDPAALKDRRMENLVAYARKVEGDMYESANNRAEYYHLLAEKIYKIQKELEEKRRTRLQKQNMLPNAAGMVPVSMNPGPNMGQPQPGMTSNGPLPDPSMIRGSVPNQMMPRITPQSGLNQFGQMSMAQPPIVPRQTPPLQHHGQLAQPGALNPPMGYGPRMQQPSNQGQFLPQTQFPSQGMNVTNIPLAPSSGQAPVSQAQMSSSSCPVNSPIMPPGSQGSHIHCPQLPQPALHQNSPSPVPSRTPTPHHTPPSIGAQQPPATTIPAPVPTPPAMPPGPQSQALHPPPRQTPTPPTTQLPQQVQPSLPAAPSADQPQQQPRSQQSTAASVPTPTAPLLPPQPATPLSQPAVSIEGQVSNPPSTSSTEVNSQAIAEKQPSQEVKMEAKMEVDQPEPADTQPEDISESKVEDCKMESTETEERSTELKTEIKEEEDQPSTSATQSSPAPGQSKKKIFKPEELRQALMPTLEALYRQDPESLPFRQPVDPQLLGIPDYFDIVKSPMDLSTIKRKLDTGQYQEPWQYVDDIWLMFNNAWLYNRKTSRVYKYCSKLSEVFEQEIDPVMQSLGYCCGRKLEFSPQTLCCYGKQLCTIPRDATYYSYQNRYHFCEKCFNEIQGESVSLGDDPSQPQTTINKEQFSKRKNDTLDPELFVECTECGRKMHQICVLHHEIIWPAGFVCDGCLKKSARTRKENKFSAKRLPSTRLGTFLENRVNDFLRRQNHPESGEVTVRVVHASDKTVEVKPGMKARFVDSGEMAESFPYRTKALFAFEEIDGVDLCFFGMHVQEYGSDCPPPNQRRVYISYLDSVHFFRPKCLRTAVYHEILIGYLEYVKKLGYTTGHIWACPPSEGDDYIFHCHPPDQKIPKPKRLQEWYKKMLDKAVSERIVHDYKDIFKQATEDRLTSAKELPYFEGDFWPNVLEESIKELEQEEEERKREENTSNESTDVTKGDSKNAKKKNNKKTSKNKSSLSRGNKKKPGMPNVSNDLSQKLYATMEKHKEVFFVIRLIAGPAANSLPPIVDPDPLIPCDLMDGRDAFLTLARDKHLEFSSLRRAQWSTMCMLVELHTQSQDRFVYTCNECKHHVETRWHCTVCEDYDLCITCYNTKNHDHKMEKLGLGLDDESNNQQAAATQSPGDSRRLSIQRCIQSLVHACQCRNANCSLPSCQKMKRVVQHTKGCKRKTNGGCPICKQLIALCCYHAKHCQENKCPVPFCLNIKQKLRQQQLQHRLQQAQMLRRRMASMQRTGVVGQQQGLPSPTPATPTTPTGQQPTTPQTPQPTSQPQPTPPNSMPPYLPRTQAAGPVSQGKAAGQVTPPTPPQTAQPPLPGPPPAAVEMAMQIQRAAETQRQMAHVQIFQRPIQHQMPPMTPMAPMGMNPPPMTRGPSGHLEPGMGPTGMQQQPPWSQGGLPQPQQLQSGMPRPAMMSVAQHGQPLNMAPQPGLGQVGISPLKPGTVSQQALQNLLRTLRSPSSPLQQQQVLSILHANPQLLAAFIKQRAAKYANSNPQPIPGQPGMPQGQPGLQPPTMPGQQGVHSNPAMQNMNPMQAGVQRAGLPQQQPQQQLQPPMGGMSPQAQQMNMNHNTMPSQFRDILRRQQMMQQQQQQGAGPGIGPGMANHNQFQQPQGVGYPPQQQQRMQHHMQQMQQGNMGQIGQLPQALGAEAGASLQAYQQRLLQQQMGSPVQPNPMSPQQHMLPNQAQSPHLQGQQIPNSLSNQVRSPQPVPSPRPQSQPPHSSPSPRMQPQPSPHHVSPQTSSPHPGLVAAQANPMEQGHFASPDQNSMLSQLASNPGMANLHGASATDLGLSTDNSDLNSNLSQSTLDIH

Q: With O=C(Nc1ccc2c(O)cc(S(=O)(=O)O)cc2c1)Nc1ccc2c(O)cc(S(=O)(=O)O)cc2c1 as the compound, how does the IC50 read?
A: 118 µM

Q: Which IC50 does the source give for CC(=O)Nc1ccc(/N=N/c2c(S(=O)(=O)O)cc3cc(NC(=O)Nc4ccc5c(O)c(/N=N/c6ccccc6)c(S(=O)(=O)O)cc5c4)ccc3c2O)cc1 here?
A: 21.3 µM

target: T3, Histone-arginine methyltransferase CARM1 (Mus musculus, UniProt Q9WVG6); test: Inhibition of mouse GST-tagged CARM1-mediated arginine methylation expressed in Escherichia coli BL21 (DE3) using H3(1-31) and [14C]-SAM by scintillation counting
T3 sequence (Q9WVG6 whole entry): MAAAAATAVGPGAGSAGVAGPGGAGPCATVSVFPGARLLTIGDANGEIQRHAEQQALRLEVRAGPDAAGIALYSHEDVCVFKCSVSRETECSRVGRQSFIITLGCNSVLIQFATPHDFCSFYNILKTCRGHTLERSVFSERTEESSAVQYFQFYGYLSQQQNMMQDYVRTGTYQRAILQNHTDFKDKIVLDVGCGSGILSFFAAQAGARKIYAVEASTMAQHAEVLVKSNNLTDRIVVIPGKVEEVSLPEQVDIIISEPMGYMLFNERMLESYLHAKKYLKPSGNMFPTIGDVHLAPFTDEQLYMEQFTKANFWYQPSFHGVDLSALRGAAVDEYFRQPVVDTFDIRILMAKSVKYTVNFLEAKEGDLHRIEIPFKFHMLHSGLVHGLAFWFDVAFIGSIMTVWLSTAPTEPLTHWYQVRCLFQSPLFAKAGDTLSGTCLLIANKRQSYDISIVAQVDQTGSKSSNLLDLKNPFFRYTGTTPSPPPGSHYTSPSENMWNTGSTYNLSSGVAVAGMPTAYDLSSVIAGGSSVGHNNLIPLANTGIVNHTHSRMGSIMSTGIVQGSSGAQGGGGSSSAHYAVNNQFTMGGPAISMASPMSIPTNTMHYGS
Summary of the method: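 GST-tagged mouse CARM1 from E. coli BL21(DE3), glutathione-agarose purified; 5 μM enzyme, 1 mM H3(1-31), 30 μM [14C]-SAM, inhibitor up to 500 μM, 30 °C in 50 mM HEPES pH 8.0, 0.5 mM DTT, 1 mM EDTA, 50 mM NaCl. P81 filter capture, liquid scintillation counting.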

Q: How did the IC50 turn out when CC(=O)Nc1ccc(/N=N/c2c(S(=O)(=O)O)cc3cc(NC(=O)Nc4ccc5c(O)c(/N=N/c6ccccc6)c(S(=O)(=O)O)cc5c4)ccc3c2O)cc1 was run?
A: 2000 µM

target: Protein arginine N-methyltransferase 3 (Homo sapiens, UniProt O60678); test: Inhibition of His6x-tagged PRMT3-mediated arginine methylation expressed in Escherichia coli BL21 (DE3) using GAR R4 peptide and [14C]-SAM by scintillation counting
Summary of the method: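 His6x-PRMT3 expressed in E. coli BL21(DE3), Ni-NTA purified; 0.1 μM enzyme, 2 μM R4 peptide, 5 μM [14C]-SAM, varied inhibitor, 30 °C in 50 mM HEPES pH 8.0, 0.5 mM DTT, 1 mM EDTA, 50 mM NaCl; 5 min preincubation before enzyme. P81 filter capture, liquid scintillation; IC50 = inhibitor concentration giving half-maximal activity.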

Chain of Protein arginine N-methyltransferase 3 (O60678 whole entry): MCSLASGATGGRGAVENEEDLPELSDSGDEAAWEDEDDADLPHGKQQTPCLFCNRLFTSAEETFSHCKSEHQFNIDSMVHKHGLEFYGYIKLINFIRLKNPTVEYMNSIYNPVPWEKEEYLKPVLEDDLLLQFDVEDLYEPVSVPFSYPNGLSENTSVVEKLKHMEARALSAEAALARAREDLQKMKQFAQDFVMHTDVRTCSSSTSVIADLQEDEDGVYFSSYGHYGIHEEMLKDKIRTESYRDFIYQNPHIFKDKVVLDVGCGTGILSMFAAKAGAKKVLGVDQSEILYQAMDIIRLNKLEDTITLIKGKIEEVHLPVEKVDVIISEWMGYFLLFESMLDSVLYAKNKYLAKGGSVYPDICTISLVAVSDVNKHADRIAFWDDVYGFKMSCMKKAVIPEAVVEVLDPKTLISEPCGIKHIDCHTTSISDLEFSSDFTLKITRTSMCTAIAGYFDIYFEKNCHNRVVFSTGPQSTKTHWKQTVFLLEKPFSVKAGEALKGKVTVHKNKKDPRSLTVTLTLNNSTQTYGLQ

Q: For CC(=O)Nc1ccc(/N=N/c2c(S(=O)(=O)O)cc3cc(NC(=O)Nc4ccc5c(O)c(/N=N/c6ccccc6)c(S(=O)(=O)O)cc5c4)ccc3c2O)cc1, which IC50 is on record?
A: 7.1 µM

target: T1, Protein arginine N-methyltransferase 1; test: Inhibition of His6x-tagged PRMT1-mediated protein arginine methylation expressed in Escherichia coli BL21 (DE3) using H4(1-20) and [14C]-SAM by scintillation counting
Target sequence in this assay (Q99873 whole entry): as the sequence (Q99873 whole entry, looked up) above

Q: O=S(=O)(O)c1cc(O)c2c(/N=N/c3c(S(=O)(=O)O)cc4cc(S(=O)(=O)O)cc(O)c4c3O)cc(S(=O)(=O)O)cc2c1 was tested. Which IC50 did it give?
A: 72.1 µM

Q: Which IC50 does the source give for Cc1ccc(C(=O)Nc2ccc(S(=O)(=O)O)c3cc(S(=O)(=O)O)cc(S(=O)(=O)O)c23)cc1NC(=O)c1cccc(NC(=O)Nc2cccc(C(=O)Nc3cc(C(=O)Nc4ccc(S(=O)(=O)O)c5cc(S(=O)(=O)O)cc(S(=O)(=O)O)c45)ccc3C)c2)c1 [SURAMIN] here?
A: 5.33 µM

target: T2, Histone acetyltransferase p300; test: Inhibition of HAT p300-mediated […] assessed as residual activity at 1 mM using H4(1-20) and [14C]-acetyl CoA by scintillation counting; values are per cent of control

Q: N=C(N)c1ccc(/C=C/c2ccc(C(=N)N)cc2)cc1 was tested. Which residual activity did it give?
A: 84%

target: Protein arginine N-methyltransferase 6 (Homo sapiens, UniProt Q96LA8); test: Inhibition of His6x-tagged PRMT6-mediated arginine methylation expressed in Escherichia coli BL21 (DE3) using H3(1-31) peptide and [14C]-SAM by scintillation counting
Summary of the method: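 His6x-PRMT6 from E. coli BL21(DE3), Ni-NTA purified; 0.5 μM enzyme, 10 μM H3(1-31), 5 μM [14C]-SAM and varied inhibitor at 30 °C in HEPES pH 8.0 buffer with DTT, EDTA, NaCl; 5 min preincubation before enzyme. Product captured on P81 paper, counted by liquid scintillation; IC50 taken at half-maximal activity.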

Chain of Protein arginine N-methyltransferase 6 (Q96LA8 whole entry): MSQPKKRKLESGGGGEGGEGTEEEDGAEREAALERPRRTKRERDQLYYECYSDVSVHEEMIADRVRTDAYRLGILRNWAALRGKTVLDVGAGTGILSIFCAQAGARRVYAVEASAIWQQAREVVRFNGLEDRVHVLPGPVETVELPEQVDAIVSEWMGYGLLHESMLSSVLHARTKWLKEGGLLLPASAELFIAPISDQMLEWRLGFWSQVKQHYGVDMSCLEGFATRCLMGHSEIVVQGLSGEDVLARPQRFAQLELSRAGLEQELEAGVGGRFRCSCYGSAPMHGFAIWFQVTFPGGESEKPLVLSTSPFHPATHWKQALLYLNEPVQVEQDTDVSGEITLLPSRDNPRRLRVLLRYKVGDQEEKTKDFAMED

Q: How did the IC50 turn out when CC(=O)Nc1ccc(/N=N/c2c(S(=O)(=O)O)cc3cc(NC(=O)Nc4ccc5c(O)c(/N=N/c6ccccc6)c(S(=O)(=O)O)cc5c4)ccc3c2O)cc1 was run?
A: 39.2 µM

target: T1, Protein arginine N-methyltransferase 1; test: Inhibition of His6x-tagged PRMT1-mediated protein arginine methylation expressed in Escherichia coli BL21 (DE3) using GAR R4 peptide and [14C]-AdoMet by scintillation counting
Target sequence in this assay (Q99873 whole entry): as the sequence (Q99873 whole entry, looked up) above

Q: O=S(=O)(O)c1cc(O)c2c(/N=N/c3c(S(=O)(=O)O)cc4cc(S(=O)(=O)O)cc(O)c4c3O)cc(S(=O)(=O)O)cc2c1 was tested. Which IC50 did it give?
A: 463 µM

Q: For Cc1ccc(C(=O)Nc2ccc(S(=O)(=O)O)c3cc(S(=O)(=O)O)cc(S(=O)(=O)O)c23)cc1NC(=O)c1cccc(NC(=O)Nc2cccc(C(=O)Nc3cc(C(=O)Nc4ccc(S(=O)(=O)O)c5cc(S(=O)(=O)O)cc(S(=O)(=O)O)c45)ccc3C)c2)c1 [SURAMIN], which IC50 is on record?
A: 1010 µM

target: T1, Protein arginine N-methyltransferase 1; test: Inhibition of His6x-tagged PRMT1-mediated arginine methylation expressed in Escherichia coli BL21 (DE3) assessed as residual activity at 100 uM using H4(1-20) and [14C]-AdoMet by scintillation counting; values are per cent of control
Target sequence in this assay (Q99873 whole entry, looked up): as above

Q: For CC(=O)Nc1ccc2cc(S(=O)(=O)O)cc(OS(=O)(=O)c3ccccc3)c2c1, which residual activity is on record?
A: 71.4%

Q: How did the residual activity turn out when O=C(Nc1cccc2c(S(=O)(=O)O)cccc12)c1ccccc1 was run?
A: 86.9%
